# Laboratory results taken from ChEMBL document CHEMBL4689842, “EUbOPEN Chemogenomics Library wave 1” (2021).
# System: U2OS
# Experiment: Multiplex assay against U2OS
# Assay type: toxicity, cell-based
# Conditions: human
# Outline: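 Cells stained live at seeding with Hoechst33342, BioTracker Green Microtubule Cytoskeleton Dye, MitoTracker Red and Annexin V Alexa Fluor 680 were imaged on a CQ1 microscope at 37°C and 5% CO2 after compound addition. Their classification by CellPathfinder machine-learning gating ran from Hoechst high-intensity objects versus normal cells, to healthy, pyknosed or fragmented nuclei among normal cells, to mitotic or apoptotic among pyknosed cells. Tubulin, mitochondrial-mass and membrane-permeability phenotypes are per cents of healthy-nucleus cells.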
# [1] = 12 h, 1 µM, compound concentration 1 uM, replicate 1
# [2] = 12 h, 1 µM, compound concentration 1 uM, replicate 2
# [3] = 12 h, 10 µM, compound concentration 10 uM, replicate 1
# [4] = 12 h, 10 µM, compound concentration 10 uM, replicate 2
# [5] = 24 h, 1 µM, compound concentration 1 uM, replicate 1
# [6] = 24 h, 1 µM, compound concentration 1 uM, replicate 2
# [7] = 24 h, 10 µM, compound concentration 10 uM, replicate 1
# [8] = 24 h, 10 µM, compound concentration 10 uM, replicate 2
# [9] = 48 h, 1 µM, compound concentration 1 uM, replicate 1
# [10] = 48 h, 1 µM, compound concentration 1 uM, replicate 2
# [11] = 48 h, 10 µM, compound concentration 10 uM, replicate 1
# [12] = 48 h, 10 µM, compound concentration 10 uM, replicate 2
smiles,measurement,setting,value
O=C(Nc1ccc(Cl)cc1)Nc1cccc(-c2cccc(N3CCCC3)n2)c1,Population Apoptotic (%),[1],44%
same,Population Fragmented Nuclei (%),[1],11%
same,Population Healthy Nuclei (%),[1],79%
same,Population Hoechst High Intensity Objects (%),[1],10%
same,Population Membrane Permeable-Phenotype (%),[1],7%
same,Population Mitochondria Different-Phenotype (%),[1],7%
same,Population Mitotic Cells (%),[1],55%
same,Population Normal (%),[1],89%
same,Population Pyknosed Nuclei (%),[1],9%
same,Population Tubulin-Different-Phenotype (%),[1],7%
same,Total Cell Count,[1],158
same,Population Apoptotic (%),[2],25%
same,Population Fragmented Nuclei (%),[2],17%
same,Population Healthy Nuclei (%),[2],76%
same,Population Hoechst High Intensity Objects (%),[2],7%
same,Population Membrane Permeable-Phenotype (%),[2],10%
same,Population Mitochondria Different-Phenotype (%),[2],8%
same,Population Mitotic Cells (%),[2],75%
same,Population Normal (%),[2],92%
same,Population Pyknosed Nuclei (%),[2],6%
same,Population Tubulin-Different-Phenotype (%),[2],12%
same,Total Cell Count,[2],83
same,Population Apoptotic (%),[3],58%
same,Population Fragmented Nuclei (%),[3],10%
same,Population Healthy Nuclei (%),[3],65%
same,Population Hoechst High Intensity Objects (%),[3],10%
same,Population Membrane Permeable-Phenotype (%),[3],80%
same,Population Mitochondria Different-Phenotype (%),[3],12%
same,Population Mitotic Cells (%),[3],41%
same,Population Normal (%),[3],89%
same,Population Pyknosed Nuclei (%),[3],24%
same,Population Tubulin-Different-Phenotype (%),[3],82%
same,Total Cell Count,[3],109
same,Population Apoptotic (%),[4],72%
same,Population Fragmented Nuclei (%),[4],3%
same,Population Healthy Nuclei (%),[4],78%
same,Population Hoechst High Intensity Objects (%),[4],7%
same,Population Membrane Permeable-Phenotype (%),[4],69%
same,Population Mitochondria Different-Phenotype (%),[4],7%
same,Population Mitotic Cells (%),[4],27%
same,Population Normal (%),[4],92%
same,Population Pyknosed Nuclei (%),[4],17%
same,Population Tubulin-Different-Phenotype (%),[4],74%
same,Total Cell Count,[4],69
same,Population Apoptotic (%),[5],41%
same,Population Fragmented Nuclei (%),[5],6%
same,Population Healthy Nuclei (%),[5],83%
same,Population Membrane Permeable-Phenotype (%),[5],5%
same,Population Mitotic Cells (%),[5],58%
same,Population Pyknosed Nuclei (%),[5],9%
same,Population Tubulin-Different-Phenotype (%),[5],3%
same,Population Apoptotic (%),[6],20%
same,Population Fragmented Nuclei (%),[6],18%
same,Population Healthy Nuclei (%),[6],75%
same,Population Hoechst High Intensity Objects (%),[6],6%
same,Population Membrane Permeable-Phenotype (%),[6],7%
same,Population Mitochondria Different-Phenotype (%),[6],3%
same,Population Mitotic Cells (%),[6],80%
same,Population Normal (%),[6],93%
same,Population Pyknosed Nuclei (%),[6],6%
same,Population Tubulin-Different-Phenotype (%),[6],12%
same,Total Cell Count,[6],94
same,Population Apoptotic (%),[7],83%
same,Population Fragmented Nuclei (%),[7],17%
same,Population Healthy Nuclei (%),[7],54%
same,Population Hoechst High Intensity Objects (%),[7],21%
same,Population Membrane Permeable-Phenotype (%),[7],53%
same,Population Mitochondria Different-Phenotype (%),[7],13%
same,Population Mitotic Cells (%),[7],16%
same,Population Normal (%),[7],78%
same,Population Pyknosed Nuclei (%),[7],28%
same,Population Tubulin-Different-Phenotype (%),[7],61%
same,Total Cell Count,[7],131
same,Population Apoptotic (%),[8],72%
same,Population Fragmented Nuclei (%),[8],13%
same,Population Hoechst High Intensity Objects (%),[8],25%
same,Population Membrane Permeable-Phenotype (%),[8],46%
same,Population Mitochondria Different-Phenotype (%),[8],15%
same,Population Mitotic Cells (%),[8],27%
same,Population Normal (%),[8],74%
same,Population Pyknosed Nuclei (%),[8],31%
same,Population Tubulin-Different-Phenotype (%),[8],46%
same,Total Cell Count,[8],81
same,Population Apoptotic (%),[9],30%
same,Population Fragmented Nuclei (%),[9],4%
same,Population Healthy Nuclei (%),[9],88%
same,Population Hoechst High Intensity Objects (%),[9],6%
same,Population Membrane Permeable-Phenotype (%),[9],1%
same,Population Mitochondria Different-Phenotype (%),[9],5%
same,Population Mitotic Cells (%),[9],69%
same,Population Normal (%),[9],93%
same,Population Pyknosed Nuclei (%),[9],6%
same,Population Tubulin-Different-Phenotype (%),[9],2%
same,Total Cell Count,[9],245
same,Population Apoptotic (%),[10],50%
same,Population Fragmented Nuclei (%),[10],8%
same,Population Healthy Nuclei (%),[10],83%
same,Population Hoechst High Intensity Objects (%),[10],5%
same,Population Membrane Permeable-Phenotype (%),[10],4%
same,Population Mitochondria Different-Phenotype (%),[10],9%
same,Population Mitotic Cells (%),[10],50%
same,Population Normal (%),[10],94%
same,Population Pyknosed Nuclei (%),[10],7%
same,Population Tubulin-Different-Phenotype (%),[10],12%
same,Total Cell Count,[10],110
same,Population Apoptotic (%),[11],91%
same,Population Fragmented Nuclei (%),[11],21%
same,Population Healthy Nuclei (%),[11],33%
same,Population Hoechst High Intensity Objects (%),[11],31%
same,Population Membrane Permeable-Phenotype (%),[11],31%
same,Population Mitochondria Different-Phenotype (%),[11],29%
same,Population Mitotic Cells (%),[11],8%
same,Population Normal (%),[11],68%
same,Population Pyknosed Nuclei (%),[11],44%
same,Population Tubulin-Different-Phenotype (%),[11],33%
same,Total Cell Count,[11],221
same,Population Apoptotic (%),[12],87%
same,Population Fragmented Nuclei (%),[12],19%
same,Population Healthy Nuclei (%),[12],26%
same,Population Hoechst High Intensity Objects (%),[12],39%
same,Population Membrane Permeable-Phenotype (%),[12],40%
same,Population Mitochondria Different-Phenotype (%),[12],25%
same,Population Mitotic Cells (%),[12],12%
same,Population Normal (%),[12],60%
same,Population Pyknosed Nuclei (%),[12],53%
same,Population Tubulin-Different-Phenotype (%),[12],48%
same,Total Cell Count,[12],108
